Assay results published in the RNAGym collection of RNA variant scans (doi:10.1126/science.aae0568).
Variants at the floor of the assay were thinned out.

B1: tRNA (parent)
chain: GUUCCGUUGGCGUAAUGGUAACGCGUCUCCCUCCUAAGGAGAAGACUGCGGGUUCGAGUCCCGUACGGAACG

Variants of: B1
Assay: yeast fitness relative to wild type (ratio to wild type); higher = fitter; tRNA-Arg(CCU), competitive growth, 37 C, YPD
How it was run: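 Variants of the tRNA-Arg(CCU) gene were chemically synthesised with a 3% per-site mutation rate across 69 sites and placed at the native genomic locus in Saccharomyces cerevisiae. Six parallel replicates of the pooled strains were competed in YPD at 37°C for 24 hours, and gene amplicons from the start and end populations were read by 100-nucleotide paired-end sequencing. Darwinian fitness relative to wild type was derived from changes in genotype frequencies. Genotypes required ≥ 100 starting reads, and estimates < 0.5 were set to 0.5.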

Compared with C11G U13A, A14G C46U is lower in yeast fitness: 1.03 for the first, 0.886 for the second.

First: C24A C29G U54A
Second: G39C A57G
The yeast fitness of the first is lower: 0.568 for the first, 0.705 for the second.

Going from C5A A69U to A15C C30A, the yeast fitness falls from 0.917 to 0.666.

Going from G18C C24G C46A G56C G58A to G12A C30G, the yeast fitness rises from at most 0.5 to 0.689.

Going from A21U C22U A42C A43U G44C A65C to A37C G63C C66U, the yeast fitness falls from 0.663 to at most 0.5.

Going from U3A G17A C22U to C30U A45U A69G, the yeast fitness rises from 0.559 to 0.566.

Compared with U19C U35G A43G, A15U C24U G44A is lower in yeast fitness: 0.598 for the first, 0.503 for the second.

First: U16C G39C
Second: A15C G25C C29U U35C A43U G67C
The yeast fitness of the first is higher: 0.696 for the first, at most 0.5 for the second.

A14U A36C U53C A69C and G41C A42U U64C G68C cannot be ordered by yeast fitness: at most 0.5 for the first, at most 0.5 for the second.

A20G A40C A42U A43C G48A A69C and A40C U54A C62U cannot be ordered by yeast fitness: at most 0.5 for the first, at most 0.5 for the second.

Compared with A15G C49U C61U, C22G G25C A37G is lower in yeast fitness: 0.672 for the first, at most 0.5 for the second.

Going from A21G A37G C60G to G12A C33U A36C C62U, the yeast fitness rises from at most 0.5 to 0.553.

Compared with C4U U53G, C5U G23A A69U is lower in yeast fitness: 0.558 for the first, at most 0.5 for the second.

Compared with U7A C11A G18A C31U C34U U47C C49A G56A A57U, C11U C22G A70C is higher in yeast fitness: at most 0.5 for the first, 0.669 for the second.

C11G C33U A36G C55U and U2A U13C A20G A21C C34U A36G cannot be ordered by yeast fitness: at most 0.5 for the first, at most 0.5 for the second.

First: G12A A43G A69U
Second: U19A C22G C24U C33G
The yeast fitness of the first is higher: 0.803 for the first, 0.674 for the second.

U13A A14U C22A G48C and C22A C49U G51C cannot be ordered by yeast fitness: at most 0.5 for the first, at most 0.5 for the second.

Going from G17A A20G C29U C33U C60G to C27G U59G G68C, the yeast fitness rises from at most 0.5 to 0.582.

Going from A20G C34G to G9A A45U A70U, the yeast fitness rises from 0.68 to 1.01.

U8A G44A G67C and G6C U7G C24U C27A A57G cannot be ordered by yeast fitness: at most 0.5 for the first, at most 0.5 for the second.

Going from G12C G58A C62U A69C to U2G A21C C22U A70U, the yeast fitness falls from 0.699 to at most 0.5.

Compared with A15C A40U, C27G U64C is lower in yeast fitness: 0.833 for the first, 0.693 for the second.

G17A U28G C62G and C4A A15G G17A C33U G39C C55A G67C cannot be ordered by yeast fitness: at most 0.5 for the first, at most 0.5 for the second.

Going from C5U A45U C49A to A15C G17A G18A A36C, the yeast fitness falls from 0.696 to at most 0.5.

First: C11G C34U C55G
Second: C11U U16A U54C
The yeast fitness of the first is higher: 0.689 for the first, at most 0.5 for the second.

First: U8A C29A
Second: U2C A20G A42U
The yeast fitness of the first is lower: at most 0.5 for the first, 0.642 for the second.

Compared with C4U G41A, C24G G38C is lower in yeast fitness: 1.02 for the first, 0.566 for the second.

C24U C27G U32C A65U and G6A C29U G50C U53C A57U C61G cannot be ordered by yeast fitness: at most 0.5 for the first, at most 0.5 for the second.

First: C49U C60U A69C
Second: A20C C61U
The yeast fitness of the first is lower: 0.566 for the first, 0.806 for the second.

Going from C11G C33A A42C to G10C U47A G48A, the yeast fitness falls from 0.7 to 0.568.

First: C11U A21C C22G U54C C62A
Second: U32C A42U G48C
The yeast fitness of the first is lower: at most 0.5 for the first, 0.567 for the second.

C4A C31U C34A A40G and A20G C60U C62U cannot be ordered by yeast fitness: at most 0.5 for the first, at most 0.5 for the second.

Compared with C4G C5A U28G, A21G U32A C66U is higher in yeast fitness: at most 0.5 for the first, 0.512 for the second.

Going from A20G C60U A69U to A20G A21G C24U U59C C62A, the yeast fitness falls from 0.592 to at most 0.5.

U13C A36G C46A C49A and C11A A21G C33G A36U G44A U59C cannot be ordered by yeast fitness: at most 0.5 for the first, at most 0.5 for the second.

Compared with G38A A40U G50C C60G A70G, G10A A45G C55A is lower in yeast fitness: 0.526 for the first, at most 0.5 for the second.

First: U3A U47G G67A A69U
Second: G10C A45G
The yeast fitness of the first is lower: at most 0.5 for the first, 0.716 for the second.

Going from U26A C27A C31U to U8C U26A A43U A70U, the yeast fitness rises from at most 0.5 to 0.675.

First: C34A G44A G52A C55U
Second: A21U A70U
The yeast fitness of the first is lower: 0.53 for the first, 0.754 for the second.

U3G A37U G63A C66U and U13C A43U C46G cannot be ordered by yeast fitness: at most 0.5 for the first, at most 0.5 for the second.

First: C24G C30G C66U
Second: G9A A14U A21C
The yeast fitness of the first is lower: at most 0.5 for the first, 0.577 for the second.

C30A C55G C66U and G10C G23C A42G G50A A57C G67A cannot be ordered by yeast fitness: at most 0.5 for the first, at most 0.5 for the second.

First: C22U G48A A69C
Second: A20U U47C
The yeast fitness of the first is lower: 0.741 for the first, 0.935 for the second.

Compared with U2G G17C C33U U47A A69U, A14G A43C A45G is higher in yeast fitness: at most 0.5 for the first, 0.585 for the second.

First: U19C G25A
Second: U13A U54C
The yeast fitness of the first is higher: 0.969 for the first, 0.934 for the second.

Going from U7G C31U A69U to A15C G56A G67A, the yeast fitness falls from 0.628 to 0.61.

Compared with C4G C29A C33G A45C, C5G G38C is lower in yeast fitness: 0.588 for the first, 0.565 for the second.

A14U C30G A40G C66U and U2A U3G C29G C30G C46G A70G cannot be ordered by yeast fitness: at most 0.5 for the first, at most 0.5 for the second.

Going from U16G A20G to U16C C34G A65U G67U, the yeast fitness falls from 1 to at most 0.5.

First: G58C G63A
Second: G6A C27G A57C C66G
The yeast fitness of the first is higher: 0.873 for the first, at most 0.5 for the second.

C5U C11U A15G U53A A65G and C27G A36C G44A cannot be ordered by yeast fitness: at most 0.5 for the first, at most 0.5 for the second.

Going from C11G U13C G58C A69U to U7A G52A, the yeast fitness rises from at most 0.5 to 0.582.

C5G G10C U13G A40G U54A and U8G C49G U53C C60A cannot be ordered by yeast fitness: at most 0.5 for the first, at most 0.5 for the second.

Compared with A14G C29U G52C, U32A G63C is higher in yeast fitness: at most 0.5 for the first, 0.626 for the second.

Going from U16C U32C to A14G U35G C55A G63A, the yeast fitness falls from 0.918 to at most 0.5.

Compared with G9A A21G, A43C G44C C55G C62U C66U is lower in yeast fitness: 1.05 for the first, at most 0.5 for the second.

C11G G25A A45C and C27A G39A A42C G48C C60U cannot be ordered by yeast fitness: at most 0.5 for the first, at most 0.5 for the second.

Compared with G39C U47C A57C C61A U64C, A14G C29G C31U A70C is higher in yeast fitness: at most 0.5 for the first, 0.51 for the second.

Compared with U2A U28C G41C C66A, U8A U13A G48C is higher in yeast fitness: at most 0.5 for the first, 0.516 for the second.

First: C4A G9A C22A C27G
Second: U2A U16G C66U
The yeast fitness of the first is lower: at most 0.5 for the first, 0.806 for the second.

U8A G18C C24A U32C A70U and U19C A37G G58C C61U U64C cannot be ordered by yeast fitness: at most 0.5 for the first, at most 0.5 for the second.

Going from U8C A15G to C5U G10C C27G U28C G39C C46G A69U, the yeast fitness falls from 0.969 to at most 0.5.

G6C A14C C24U C29A G39C and A20U A40U G44C U53G cannot be ordered by yeast fitness: at most 0.5 for the first, at most 0.5 for the second.

First: G18C C30G U32C A69U
Second: C11G G48A
The yeast fitness of the first is lower: at most 0.5 for the first, 0.582 for the second.

A21G C30U U53A A57U A65U and C5G U7C C11U G25A cannot be ordered by yeast fitness: at most 0.5 for the first, at most 0.5 for the second.

Going from U3A C5G U35A A40U C46G U53A to G6C A20U C30G C66U, the yeast fitness falls from 0.583 to at most 0.5.

First: A15C C29U G39C A42U G50U G51C G63A A65U
Second: A36C A37U A65C
The yeast fitness of the first is lower: at most 0.5 for the first, 0.534 for the second.

Going from C4U A37G to C5U C29A C62A, the yeast fitness falls from 0.875 to at most 0.5.

First: C5U A36G C55G C66G
Second: C27U U32A
The yeast fitness of the first is lower: at most 0.5 for the first, 0.993 for the second.

Compared with A15C G25A U28A, U8G G67U is higher in yeast fitness: at most 0.5 for the first, 0.583 for the second.

Compared with U7C C29U, U16G U26A C34U G50A A69U is lower in yeast fitness: 0.754 for the first, 0.551 for the second.

First: U2C G12C
Second: C24U U26G A36G A43G
The yeast fitness of the first is higher: 0.831 for the first, at most 0.5 for the second.

First: A21U G48C C55A C66G G67C
Second: U28G A36U C60U
The yeast fitness of the first is higher: 0.526 for the first, at most 0.5 for the second.

C5U A21C A43C and G6A U26C C62U cannot be ordered by yeast fitness: at most 0.5 for the first, at most 0.5 for the second.

First: C4G C30G G50U
Second: G68U A69C
The yeast fitness of the first is lower: at most 0.5 for the first, 0.817 for the second.

Compared with U13A A21U A42U G44C, G6C G23A A70U is lower in yeast fitness: 0.652 for the first, at most 0.5 for the second.

Going from C27U C46U G48A A70C to U2A C24G A70U, the yeast fitness falls from 0.669 to at most 0.5.

Compared with A36C C61G, A15C U26C G56A C61U is lower in yeast fitness: 0.609 for the first, at most 0.5 for the second.

Going from G9C C61A to U2A A21C C29U A57C, the yeast fitness rises from 0.531 to 0.583.

Compared with C5G U7A, C11G A20C C49A U54G is lower in yeast fitness: 0.792 for the first, at most 0.5 for the second.

C4A A15G C22U A36U C60A and C4U U19C A37U C62A cannot be ordered by yeast fitness: at most 0.5 for the first, at most 0.5 for the second.

Going from A45C U47C U64C A65C to C27G C31G G68A, the yeast fitness falls from 0.725 to at most 0.5.

Going from C4U G9A C61G to C4A C5G C22U, the yeast fitness falls from 0.566 to at most 0.5.

Work on A15C U47G G68U yielded a yeast fitness of at most 0.5.
